# Assay results reported in the EternaBench riboswitch data.
# Tested on: MS2 coat protein
# Experiment: apparent Kd, MS2 coat protein; higher = weaker binding; RNA-MaP array; FMN 200 µM where present
# In short: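 Designs were transcribed by stalled E. coli RNA polymerase on Illumina sequencing-chip clusters. They were titrated with SNAP-549-labelled MS2 coat protein from 0.7 or 1.5 nM, doubling to 3 µM, in 100 mM Tris-HCl pH 7.5, 80 mM KCl, 4 mM MgCl2, BSA, DTT, yeast tRNA and Tween-20, without and then with constant ligand. The apparent Kd is the median of filtered per-cluster fits after normalisation of green signal to red-channel RNA signal and control-cluster median Fmax.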
# [1] = designed as: ON switch for flavin mononucleotide, no ligand
# [2] = ligand present: flavin mononucleotide, designed as: ON switch for flavin mononucleotide
# [3] = designed as: OFF switch for flavin mononucleotide, no ligand
# [4] = ligand present: flavin mononucleotide, designed as: OFF switch for flavin mononucleotide
Sequence,apparent Kd [1] [nM],apparent Kd [2] [nM],apparent Kd [3] [nM],apparent Kd [4] [nM]
AAAAAAAAAAUGCAGGAUAUGGGAAAAAAAACAUGAGGAUCACCCAUGUAAAAAAAAAAAAAAAACUAGAAGGGUAAAAAAAAAAA,80.2,62.3,–,–
AAAAAACAUGAGGAUCACCCAUGUAAAAAAAAUGGAGGAUAUUGGAAAAAAAAAAAAAAACGAGAAGGCUAAAAAA,84.4,71.1,–,–
AAAAAACAUGAGGAUCACCCAUGUAAGGAUAUCGUGCAGAAAAAAAAAAAAAACUGCACGAGAAGGUACAAGGA,–,–,74.4,108
AAAAAACAUGAGGAUCACCCAUGUAAGGAUAUGCAAAAAAAAAAAAAAAAAAAAAAAAGCAGAAGGUACAAAAA,–,–,34.2,62
AAAAAACAUGAGGAUCACCCAUGUGAGGAUAUCAGUAUUCAGUCCUCGGAUUGAGUACUGAGAAGGCACAUAAA,–,–,51.5,94.2
AAAAAGGCAGGAUAUACAUGAGGAUCACCCAUGUUAAAAAAAAAAAAAAAAAAAAAGUGUAGAAGGGCCAAAAA,–,–,55.6,55
AAAAAGUGAGGAUAUGCUUUUAUUUAUUAUUAUUAUUAUUUGCAGAAGGCACAUGAGGAUCACCCAUGUAAGAA,–,–,31.7,24.9
AAAACACAUGAGGAUCACCCAUGUAUCUGGACCAUAGGAUAUCCGCACCCACUAGGGCGUGGAGAAGGGUGAGCCC,170,194,–,–
AAAACACAUGAGGAUCACCCAUGUAUCUGGACCAUAGGAUAUCCGCGCCCAAUAAGGUGUGGAGAAGGGUGAGCCC,158,181,–,–
AAAACACAUGAGGAUCACCCAUGUGAGGAUAUGUUAAUUUCGGCCAAAGCCGAAAUUAACAGAAGGCACAUAAA,–,–,49.9,45.1
AAAACGGUAGGAUAUACAGUCCGUUGUCGAAUGAUGAAAAGACAUGAGGAUCACCCAUGUAGAAGGACCGAAAA,–,–,54.8,125
AAAACUGGAGGAUAUACAUGAGGAUCACCCAUGUGUGGAUGAGCUGUGUCGGCGUCACGUAGAAGGCCACAAAA,–,–,40.5,47.5
AAAAGACAUGAGGAUCACCCAUGUAAAGACGUAGGAGGAUAUGUAUGGAAACCAUACUGUACAGAAGGCCUUUGUC,23.8,18.3,–,–
AAAAGGCAAGGAUAUACAUGAGGAUCACCCAUGUAAUUCCCGUCGGGAUGACCGAUAUGUAGAAGGUGCAUUAA,–,–,20.1,43.4
AAAAGUAGAGGAUAUACAUGAGGAUCACCCAUGUAGAAAGGAAGUGUAUAUAUGGCGUGUAGAAGGCUGCAUGA,–,–,38.3,39.2
AAAAGUUGAGGAUAUGGCUAUUUGGACAUGAGGAUCACCCAUGUGUCUAUGGCCCGGGUGCCAGAAGGUGAUUACU,–,–,92.2,94.3
AAAAGUUGGUAAGGAUAUCCCACAUUAUUCUGACCCGUGCAAGCUACAUGAGGAUCACCCAUGUGGGAGAAGGUGCGUUAAAGA,–,–,54.7,64.6
AAAAUACAUGAGGAUCACCCAUGUCAGGAUAUUCCUGCAGCCUUGAAUAUGGGCUGGUGAAGAAGGGACGGUGA,–,–,40.1,105
AAAAUGGUCUAGGAUAUGACAAAUCUGAGCACGUCAGAAGGAGACACAUGAGGAUCACCCAUGUGGGUGCGAAA,–,–,36.1,189

Sequence,apparent Kd [1] [nM],apparent Kd [2] [nM],apparent Kd [3] [nM],apparent Kd [4] [nM]
AAAAUGUGAGGAUAUCAGGUGUGCUAGCGAACUGGUACAUCUGAGAAGGCACAUGAGGAUCACCCAUGUUCCUU,–,–,15.8,57
AAACAUGUCCGAGGAUAUCUGAGAUCAUUUUCAAGAGAAGGCGGACAUGAGGAUCACCCAUGUCUCUCCUCAUCAACGCCAAAU,–,–,26.9,51.7
AAACAUGUCCGAGGAUAUCUGGAAACAUUUCCAAGAGAAGGCGGACAUGAGGAUCACCCAUGUCUCUCCUCAUCACAUCCAAGU,–,–,9.27,79.3
AAACAUGUCCGAGGAUAUCUGGAAACAUUUCCGAGAGAAGGCGGACAUGAGGAUCACCCAUGUCUCUCCUCAUCAAAUCCAAGU,–,–,8.44,80.7
AAACAUGUCCGAGGAUAUCUGGAAACAUUUUCAAGAGAAGGCGGACAUGAGGAUCACCCAUGUCUCUCCUCAUCAACUAUAAAU,–,–,8.24,60.6
AAACGACGUCAGAAGGCCGAUGGAUUUGACCACGGAGGAUAUGACAUGAGGAUCACCCAUGUGGUGCUUCUAACCCGCUGGGCC,–,–,501,69.7
AAACGCGUAGGAUAUACAUGAGGAUCACCCAUGUAUUGGGCUGUUGAUCUUCCUAAGGGUAGAAGGACGGGCAC,–,–,68.1,119
AAACUAGUAGAGGAUAUUCCAGGCAGUGUUUGAGAAGAAGGCUACACAUGAGGAUCACCCAUGUGGCCUGGUGG,–,–,13.6,17.1
AAACUGCCACAUGAGGAUCACCCAUGUAAAUAAAGUAUUUGGAGAAGGGCGAUAGCAAAGCUAUCGCAGGAUAUCCUCAGGCAG,801,87.9,–,–
AAAGAACAUGAGGAUCACCCAUGUGAGGAUAUACGAGCGUGAGAAAGAUAAAACGAGCGUAGAAGGCACAAGAA,–,–,76.9,81.5
AAAGGACAUGAGGAUCACCCAUGUCAGGAUAUCGCUUUAGGACAUACCCAUUAACCUGCGAGAAGGGACGGUGA,–,–,32.8,44.6
AAAGUACAUGAGGAUCACCCAUGUCCCAAUGAAUAAGGAUAUACGAAAAUAAAAUAAAAUGUAGAAGGUAUAAUAG,31.6,27.2,–,–
AAAGUUGGUAGGCCCUCGGAACAUGAGGAUCACCCAUGUAAGGAGGAUAUGCCCGGUACCCGCUGGCAGAAGGCCUUAUAAGAA,–,–,28.2,239
AAAUAAAAUAUAGGAUAUGGAAACAUGAGGAUCACCCAUGUAUGAUAAGAUAAAUAAUGAUAUAGCCAGAAGGAUACAAUAUAA,31,38.3,–,–
AAAUAAACUACGAAGAUAUCCUCACAUGAGGAUCACCCAUGUCAGGAUAUUUGUCCUAAAAGGACAGAGAAGGGACGUCGUAGA,–,–,5.09,7.54
AAAUAAAGGACUAAGGAUAUAUCGCAUGACACAUGAGGAUCACCCAUGUGGUAACACAGAGGGUGAUAGAAGGUAGUCCACAAACA,404,75.8,–,–
AAAUACCGGUGAGGAUAUUUUUAAUAGAGCUUUAUGAUAUACAUGAGGAUCACCCAUGUUACGUUAAAGAAGGCAUCGGAUAAA,–,–,18.4,16.6
AAAUACGUUUCGUAGCAGUGUCAUCGAGAAGGCCCUGACAUGAGGAUCACCCAUGUUGUUACAUGGGAGGAUAUCGAUGAUAAA,16.2,5.52,–,–
AAAUAGGCAGGAUAUACAUGAAAAUUAAAAAAAAAAAAAAAACAUGAGGAUCACCCAUGUAGAAGGGUCAAAAA,–,–,97.5,92.9

Sequence,apparent Kd [1] [nM],apparent Kd [2] [nM],apparent Kd [3] [nM],apparent Kd [4] [nM]
AAAUCACAUGAGGAUCACCCAUGUGAGGAUAUGAUACUAUGUACUUCGGUACAUAGUAUCAGAAGGCAUAUGGA,–,–,23,35.9
AAAUCGGCAGGAUAUACAUGAAAAUUAAAAAAAAAAAAAAAACAUGAGGAUCACCCAUGUAGAAGGGUCAAAAA,–,–,88.9,89.2
AAAUGAUGUCAGGAUAUUGACGUUAAAAGAACGCAAGAAGGGACAACAUGAGGAUCACCCAUGUGGUCCUAUAA,–,–,14.9,34
AAAUGCCUGUCGAUGCUCGACAUGAGGAUCACCCAUGUACAGCAGGAUAUGCAGAACAACCUCGUGCAGAAGGGCUGUACCAAU,–,–,54.3,157
AAAUGCUUGUCGAUGCUCGACAUGAGGAUCACCCAUGUAUAGCAGGAUAUGCAGAACUGACUCGUGCAGAAGGGCUAUACCUAA,–,–,23.2,69.6
AAAUUAAGAAGAGGAUAUUGACAUGAGGAUCACCCAUGUAUUUGGGAAUGUUUACUGAAUUCUUACGAGAAGGUUUACGAACUU,–,–,191,132
AAAUUAAGAAGAGGAUAUUGACAUGAGGAUCACCCAUGUAUUUGGGAGUGUUUACUGAAUUCUUACGAGAAGGCUUACGAAAUU,–,–,221,212
AAAUUAAGUGUGAGGAUAUGCUGGUCCUUAGAUCAGCAGAAGGCACAUGAGGAUCACCCAUGUAAUAUAUUUAA,–,–,38.9,193
AAAUUUAACGAAGGAUAUACAAACAUGAGGAUCACCCAUGUGUGUUUCGUGUUACUGAAAUUCGGGUAGAAGGUCGUAUACAUA,–,–,23.4,18.1
AAAUUUAACGAAGGAUAUGCUGACAUGAGGAUCACCCAUGUGUGCCUUGUGUUACUGAUUAGGAAGCAGAAGGUCGUAUACAUA,–,–,831,414
AAAUUUAACGAAGGAUAUGGUGACAUGAGGAUCACCCAUGUUAAUUUUGUGAUCUUGUUUAAGUUCCAGAAGGUCGUAUACAUA,–,–,210,600
AACAAACGCCUAGGAUAUCAUACUCGAGCGGUCUGAGAAGGAGGCAAGCUUGGGUCCUCAGCACAUGAGGAUCACCCAUGUAAG,–,–,303,57.2
AACAAUUAGUAAGGAUAUACUAGCGAUUAGCUUGUAGAAGGUACAGUCUUAUGUAUAACAAAUUAACAUGAGGAUCACCCAUGU,10.4,7.88,–,–
AACACAACAUGAAACAUGAGGAUCACCCAUGUUGUUUGUAAUCAGGAUAUGAUCUCAAGAAUGAAUUAGAAGGGAUAGGGAGGG,35.8,47.1,–,–
AACAGCUCGUCAGGAUAUAUUUUCAUUAUAUGUAUUUAUGUACAUGAGGAUCACCCAUGUUGUUUGUAGAAGGGACGAGCUGAA,–,–,13.6,11.4
AACAGUAGAGGAUAUACAUGAGGAUCACCCAUGUGAUAUUUACGUGGCGUACCACGAAGUAGAAGGCUACUGGA,–,–,30.7,265
AACAGUCUGGAGGAUAUGCUGGAUGAAUAUCUGGCAGAAGGCUGGACAUGAGGAUCACCCAUGUAAAUACUACC,–,–,27.1,54.5
AACAUGUCAGGAUAUGUGACAUGGCUCUUCGGAGCAAGAUCACAGAAGGGACAUGAGGAUCACCCAUGUCGAUC,–,–,38.7,156
